Data on 4 compounds can be found in article PMC3321063 (Bioorganic & medicinal chemistry letters, 2012).

Entries after “also recorded” stand apart in the source; their conditions may differ.

The target in one data set is PS1-NTF (Homo sapiens, UniProt P49768). It counts as binding. To be noted: HeLa membranes; for PS1-NTF photolabeling: irradiation ~350 nm. The essentials:
(§1)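 HeLa membranes (800 μg/1.2 mL PBS) incubated 1 h at 37 °C with clickable photoprobe (20 nM) with or without competing GSI (1 μM), then irradiated at ~350 nm for 30 min at 4 °C and pelleted. Click reaction in PBS: TCEP 1.0 mM, CuSO4 1.0 mM, TBTA 0.1 mM, biotin-azide 0.1 mM, 1 h RT with agitation. Pelleted membranes solubilized in RIPA, streptavidin-enriched, SDS-PAGE, Western blot.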

Data set [1] deals with intracellular γ-secretase. To be noted: previous studies; cited from earlier work.
Data set [2] deals with T1, signal peptide peptidase (SPP) (Homo sapiens, UniProt Q8TCT9).
T1 sequence (Q8TCT9 1-377): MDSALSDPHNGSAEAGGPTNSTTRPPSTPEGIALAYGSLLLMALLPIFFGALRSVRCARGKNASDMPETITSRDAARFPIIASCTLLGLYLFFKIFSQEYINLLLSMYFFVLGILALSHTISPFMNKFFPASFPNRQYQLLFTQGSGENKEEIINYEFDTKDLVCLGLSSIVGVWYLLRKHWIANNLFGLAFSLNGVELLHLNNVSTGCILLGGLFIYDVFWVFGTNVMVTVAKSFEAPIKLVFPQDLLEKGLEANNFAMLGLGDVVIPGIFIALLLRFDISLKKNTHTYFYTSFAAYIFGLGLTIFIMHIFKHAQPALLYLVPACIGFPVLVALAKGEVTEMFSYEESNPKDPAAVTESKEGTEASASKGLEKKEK
In kind it is binding. To be noted: HeLa membranes, probe 20 nM. The essentials: as §1

In a further data set the target is PS1-CTF (Homo sapiens, UniProt P49768). In kind it is binding. Particulars: HeLa membranes, probe 20 nM. A digest of the protocol: as §1

As for `CC(C)C[C@H](NC(=O)[C@H](Cc1ccccc1)C[C@@H](O)[C@H](Cc1ccccc1)NC(=O)OC(C)(C)C)C(=O)N[C@@H](Cc1ccccc1)C(N)=O` [compound 1, reference compound], the “blocking of PS1-NTF labeling by competitor” value on PS1-NTF (competitor 1 μM, probe 2 or 4) was “PS1-NTF labeling was blocked”.
Take `CC(C)C[C@H](NC(=O)[C@H](Cc1ccccc1)C[C@@H](O)[C@H](Cc1ccccc1)NC(=O)c1ccc(C(=O)c2ccccc2)cc1)C(=O)N[C@@H](Cc1ccccc1)C(=O)NCCCCCNC(=O)CCCC[C@@H]1SC[C@@H]2NC(=O)N[C@@H]21` [compound 2]: in data set [1], the “cell penetration (plasma membrane, access to intracellular γ-secretase)” value was “cannot”.
For `C#CCCCCNC(=O)[C@H](Cc1ccccc1)NC(=O)[C@H](CC(C)C)NC(=O)[C@H](Cc1ccccc1)C[C@@H](O)[C@H](Cc1ccccc1)NC(=O)c1ccc(C(=O)c2ccccc2)cc1` [compound 4], the “labeling efficiency of PS1-NTF relative to 2 (fold less)” value on PS1-NTF (probe 20 nM, after click reaction with biotin-azide) was 2–3 fold. For the same compound, the PS1-NTF photolabeling entry on PS1-NTF (probe 20 nM) is on record as “efficient PS1-NTF photolabeling; also recorded: strongly labeled PS1-NTF vs. CTF”. The SPP photolabeling result in data set [2] is recorded as “minimal labeling of SPP”.
`C#CCCCCNC(=O)[C@H](Cc1ccc(C(=O)c2ccccc2)cc1)NC(=O)[C@H](CC(C)C)NC(=O)[C@H](Cc1ccccc1)C[C@@H](O)[C@H](Cc1ccccc1)NC(=O)OC(C)(C)C` [compound 5]: the PS1-NTF photolabeling entry on PS1-NTF (probe 20 nM) was “minimal PS1-NTF labeling”. Besides, the PS1-CTF photolabeling result on PS1-CTF is listed as “expected preference for PS1-CTF”. In data set [2], the SPP photolabeling entry is on record as “significant labeling of SPP”.
